pIC50: −log10 of the molar value.
Tests used:
[1] = target: T1, Voltage-dependent T-type calcium channel subunit alpha-1G (Homo sapiens, UniProt O43497); assay: Inhibition of T-type calcium channel Cav3.1 expressed in HEK293 cells co-expressing alpha1G subunit at 10 uM by whole-cell patch clamp method; type: cell-based
How it was run: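 α1G T-type channel expressed in HEK293 cells, whole-cell patch clamp. Percent inhibition of α1G currents at a single test concentration, given as mean ± SE from n ≥ 4 repeats. IC50 is the molar concentration giving 50% current inhibition, obtained by fitting raw data to dose–response curves.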

[2] = target: T1, Voltage-dependent T-type calcium channel subunit alpha-1G; assay: Inhibition of T-type calcium channel Cav3.1 expressed in HEK293 cells co-expressing alpha1G subunit by whole-cell patch clamp method; type: cell-based
[3] = target: Voltage-dependent N-type calcium channel subunit alpha-1B (Homo sapiens) (UniProt Q00975); assay: Inhibition of N-type calcium channel expressed in HEK293 cells co-expressing Alpha-1B subunit at 10 uM; type: cell-based
How it was run: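 N-type α1B channel expressed in HEK293 cells. Percent current inhibition at a single test concentration, reported as mean ± SE from n ≥ 4 repeated measurements. Inhibition below 1% was recorded as no blocking.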

[4] = organism: Homo sapiens; assay: Selectivity index, ratio of T-type calcium channel Cav3.1 to N-type calcium channel at 10 uM
[5] = target: Voltage-dependent T-type calcium channel subunit alpha-1H (Homo sapiens) (UniProt O95180); assay: Inhibition of T-type calcium channel Cav3.2 expressed in Xenopus oocytes coexpressing alpha-1H subunit at 100 uM by two-electrode voltage clamp method
Voltage-dependent T-type calcium channel subunit alpha-1H (Homo sapiens), sequence (O95180 whole entry): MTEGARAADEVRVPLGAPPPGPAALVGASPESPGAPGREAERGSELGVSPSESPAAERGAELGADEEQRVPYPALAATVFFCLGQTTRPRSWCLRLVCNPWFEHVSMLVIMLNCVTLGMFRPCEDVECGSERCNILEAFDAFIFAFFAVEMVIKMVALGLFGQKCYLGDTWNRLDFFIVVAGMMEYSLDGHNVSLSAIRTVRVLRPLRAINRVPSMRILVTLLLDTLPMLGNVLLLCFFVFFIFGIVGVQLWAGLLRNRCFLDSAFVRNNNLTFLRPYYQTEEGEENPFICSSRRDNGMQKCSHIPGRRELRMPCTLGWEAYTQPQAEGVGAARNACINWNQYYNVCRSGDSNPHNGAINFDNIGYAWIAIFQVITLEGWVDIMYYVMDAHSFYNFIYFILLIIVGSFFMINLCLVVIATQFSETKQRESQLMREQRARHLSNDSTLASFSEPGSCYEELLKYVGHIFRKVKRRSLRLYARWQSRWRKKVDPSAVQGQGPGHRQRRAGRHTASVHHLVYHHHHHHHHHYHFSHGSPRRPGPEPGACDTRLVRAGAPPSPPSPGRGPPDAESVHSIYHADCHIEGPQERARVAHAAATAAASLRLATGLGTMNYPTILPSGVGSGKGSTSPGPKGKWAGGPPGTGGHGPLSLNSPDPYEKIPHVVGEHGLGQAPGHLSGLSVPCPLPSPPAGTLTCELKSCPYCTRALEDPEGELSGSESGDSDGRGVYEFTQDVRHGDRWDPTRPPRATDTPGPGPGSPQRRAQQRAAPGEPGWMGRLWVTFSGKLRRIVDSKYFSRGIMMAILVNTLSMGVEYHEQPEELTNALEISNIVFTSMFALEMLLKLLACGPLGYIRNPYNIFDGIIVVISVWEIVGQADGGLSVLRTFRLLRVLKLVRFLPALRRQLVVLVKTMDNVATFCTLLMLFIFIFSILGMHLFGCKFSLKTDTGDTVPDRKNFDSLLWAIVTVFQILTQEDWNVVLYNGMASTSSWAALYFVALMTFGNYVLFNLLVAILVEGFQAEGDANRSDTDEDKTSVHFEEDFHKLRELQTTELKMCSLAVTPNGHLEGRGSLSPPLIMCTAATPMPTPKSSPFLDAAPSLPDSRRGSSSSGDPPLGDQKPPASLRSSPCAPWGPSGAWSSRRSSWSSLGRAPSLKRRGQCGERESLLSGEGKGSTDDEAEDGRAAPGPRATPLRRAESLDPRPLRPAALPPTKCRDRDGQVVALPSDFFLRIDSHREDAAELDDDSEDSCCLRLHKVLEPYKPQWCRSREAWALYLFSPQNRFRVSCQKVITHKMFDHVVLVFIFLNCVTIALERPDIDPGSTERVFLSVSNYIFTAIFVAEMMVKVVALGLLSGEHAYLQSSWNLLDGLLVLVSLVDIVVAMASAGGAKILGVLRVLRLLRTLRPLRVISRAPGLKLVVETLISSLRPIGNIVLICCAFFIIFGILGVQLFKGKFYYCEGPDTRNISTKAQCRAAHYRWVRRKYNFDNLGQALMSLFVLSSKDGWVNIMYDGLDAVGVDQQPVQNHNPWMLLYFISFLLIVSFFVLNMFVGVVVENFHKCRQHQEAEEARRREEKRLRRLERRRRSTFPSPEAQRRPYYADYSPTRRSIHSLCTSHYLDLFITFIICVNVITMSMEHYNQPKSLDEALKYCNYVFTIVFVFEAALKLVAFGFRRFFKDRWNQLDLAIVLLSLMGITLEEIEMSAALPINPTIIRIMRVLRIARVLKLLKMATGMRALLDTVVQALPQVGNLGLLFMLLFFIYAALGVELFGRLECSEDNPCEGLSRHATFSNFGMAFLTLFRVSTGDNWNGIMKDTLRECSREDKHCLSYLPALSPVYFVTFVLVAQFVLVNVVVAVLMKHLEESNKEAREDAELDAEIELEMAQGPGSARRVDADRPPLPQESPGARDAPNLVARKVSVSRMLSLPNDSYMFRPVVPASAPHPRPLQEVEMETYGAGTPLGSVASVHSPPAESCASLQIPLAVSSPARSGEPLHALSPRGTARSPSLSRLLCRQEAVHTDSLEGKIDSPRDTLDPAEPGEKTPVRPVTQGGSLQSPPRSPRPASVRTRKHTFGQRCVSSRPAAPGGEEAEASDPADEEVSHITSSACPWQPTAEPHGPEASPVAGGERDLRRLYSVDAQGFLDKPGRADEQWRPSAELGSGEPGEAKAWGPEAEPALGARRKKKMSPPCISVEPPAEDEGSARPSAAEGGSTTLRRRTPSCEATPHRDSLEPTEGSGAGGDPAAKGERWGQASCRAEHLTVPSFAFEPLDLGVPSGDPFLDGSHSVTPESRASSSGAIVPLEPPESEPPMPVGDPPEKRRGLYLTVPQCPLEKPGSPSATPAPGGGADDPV

Voltage-dependent N-type calcium channel subunit alpha-1B (Homo sapiens), sequence (Q00975 whole entry, looked up): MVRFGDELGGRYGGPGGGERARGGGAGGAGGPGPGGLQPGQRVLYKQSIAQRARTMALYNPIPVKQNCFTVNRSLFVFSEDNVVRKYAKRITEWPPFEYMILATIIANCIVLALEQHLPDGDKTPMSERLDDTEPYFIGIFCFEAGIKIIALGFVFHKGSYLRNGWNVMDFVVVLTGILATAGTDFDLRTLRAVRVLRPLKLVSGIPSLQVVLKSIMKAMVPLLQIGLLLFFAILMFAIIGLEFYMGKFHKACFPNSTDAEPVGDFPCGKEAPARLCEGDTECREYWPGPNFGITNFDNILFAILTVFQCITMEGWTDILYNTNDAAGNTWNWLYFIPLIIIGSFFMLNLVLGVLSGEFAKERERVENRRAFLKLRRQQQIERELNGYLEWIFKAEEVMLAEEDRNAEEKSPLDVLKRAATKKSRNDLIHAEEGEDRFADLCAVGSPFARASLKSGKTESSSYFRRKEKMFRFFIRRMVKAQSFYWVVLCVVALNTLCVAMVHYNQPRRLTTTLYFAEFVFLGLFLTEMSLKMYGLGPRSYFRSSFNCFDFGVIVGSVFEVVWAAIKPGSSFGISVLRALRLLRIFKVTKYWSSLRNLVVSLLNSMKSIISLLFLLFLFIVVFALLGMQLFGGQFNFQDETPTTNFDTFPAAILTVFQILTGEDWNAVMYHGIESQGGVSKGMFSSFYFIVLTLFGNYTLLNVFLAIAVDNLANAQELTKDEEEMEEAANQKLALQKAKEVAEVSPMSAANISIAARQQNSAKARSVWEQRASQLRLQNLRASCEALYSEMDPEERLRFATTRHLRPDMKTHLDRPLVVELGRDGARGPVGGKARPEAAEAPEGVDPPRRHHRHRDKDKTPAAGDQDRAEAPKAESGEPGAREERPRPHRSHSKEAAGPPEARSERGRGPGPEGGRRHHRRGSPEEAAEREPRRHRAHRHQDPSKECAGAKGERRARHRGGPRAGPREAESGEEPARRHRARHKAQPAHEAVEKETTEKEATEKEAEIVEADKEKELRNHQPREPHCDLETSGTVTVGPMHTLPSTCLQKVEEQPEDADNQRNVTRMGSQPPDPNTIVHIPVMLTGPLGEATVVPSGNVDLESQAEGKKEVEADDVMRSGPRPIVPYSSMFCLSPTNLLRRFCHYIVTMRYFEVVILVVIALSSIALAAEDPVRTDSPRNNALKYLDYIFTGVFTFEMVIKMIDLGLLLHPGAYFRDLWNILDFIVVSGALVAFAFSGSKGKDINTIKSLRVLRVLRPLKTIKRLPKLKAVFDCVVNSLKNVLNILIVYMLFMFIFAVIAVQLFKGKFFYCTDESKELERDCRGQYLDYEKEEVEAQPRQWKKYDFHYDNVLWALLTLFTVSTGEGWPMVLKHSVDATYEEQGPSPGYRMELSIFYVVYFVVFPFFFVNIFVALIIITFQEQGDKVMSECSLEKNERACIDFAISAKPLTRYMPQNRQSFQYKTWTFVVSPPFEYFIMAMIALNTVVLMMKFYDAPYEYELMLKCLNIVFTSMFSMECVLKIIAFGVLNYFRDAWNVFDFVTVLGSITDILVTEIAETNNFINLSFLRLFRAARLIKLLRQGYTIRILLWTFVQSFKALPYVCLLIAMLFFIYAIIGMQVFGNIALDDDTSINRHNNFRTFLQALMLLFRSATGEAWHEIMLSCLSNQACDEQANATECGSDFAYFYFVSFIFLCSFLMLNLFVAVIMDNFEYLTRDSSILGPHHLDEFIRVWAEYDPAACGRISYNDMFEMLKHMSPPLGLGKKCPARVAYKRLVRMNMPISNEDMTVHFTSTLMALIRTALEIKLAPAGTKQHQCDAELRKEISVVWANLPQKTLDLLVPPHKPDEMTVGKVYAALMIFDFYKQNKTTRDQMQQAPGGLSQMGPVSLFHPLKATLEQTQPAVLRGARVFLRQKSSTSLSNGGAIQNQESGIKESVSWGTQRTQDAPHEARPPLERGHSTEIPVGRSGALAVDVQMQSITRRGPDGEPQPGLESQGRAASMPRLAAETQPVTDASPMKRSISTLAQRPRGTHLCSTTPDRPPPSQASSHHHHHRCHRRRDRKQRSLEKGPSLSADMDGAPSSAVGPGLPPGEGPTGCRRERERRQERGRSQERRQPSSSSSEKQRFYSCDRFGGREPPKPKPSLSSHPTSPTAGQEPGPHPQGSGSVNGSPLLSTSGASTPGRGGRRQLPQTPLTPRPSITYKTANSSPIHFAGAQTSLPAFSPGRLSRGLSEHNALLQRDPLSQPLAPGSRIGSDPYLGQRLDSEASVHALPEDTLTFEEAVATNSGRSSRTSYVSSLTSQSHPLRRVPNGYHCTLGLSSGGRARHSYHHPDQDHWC

Row | Compound | inhibition [1] | pIC50 [2] | inhibition [3] | Ratio [4] | inhibition [5]
1 | NCCCCCNC1=Nc2ccccc2C(CC(=O)NCc2ccccc2)N1c1ccc(-c2ccccc2)cc1 (stereo unspecified) |  |  |  | 10.1 | 
2 | COC(=O)CC1c2ccccc2N=C(NCCCCCN)N1c1ccc(-c2ccccc2)cc1 (stereo unspecified) |  |  |  | > 100 | 
3 | COC(=O)CC1c2ccccc2N=C(N(C)CCCCCN2CCCC2)N1c1ccc(-c2ccccc2)cc1 (stereo unspecified) | 94.9% | 6.47 | 36.5% | 2.6 | 88%

Now from value to compound:

Row | inhibition [1] | pIC50 [2] | inhibition [3] | Ratio [4] | inhibition [5] | Compound
4 | 68.1% | 5.38 | 46.3% | 1.5 | 82.7% | CN(CCCCCN1CCCC1)C1=Nc2ccccc2C(CC(=O)NCc2ccccc2)N1c1ccccc1 (stereo unspecified)
5 | 59.5% | 5.23 | 10.7% | 5.6 | 47.7% | COC(=O)CC1c2ccccc2N=C(N(C)CCCCCN2CCCC2)N1c1ccccc1 (stereo unspecified)
6 | 88.1% |  | 11.7% | 7.5 | 95.5% | CN(CCCCCN1CCCC1)C1=Nc2ccccc2C(CC(=O)NCc2ccccc2)N1c1ccc(-c2ccccc2)cc1 (stereo unspecified)

Source: ChEMBL document CHEMBL1138390, “Synthesis and biological evaluation of novel T-type calcium channel blockers” (Bioorg Med Chem Lett, 2007)
